OX1R antag-1: OX1R (HCRTR1) antagonists, primary screen, fluorescence, CHO/OX1R cells, Fluo-8 calcium, orexin A | Orexin/Hypocretin receptor type 1 (Homo sapiens), O43613 | Fluo-8 calcium fluorescence | inhibition, % at 5 µM | hit rate 0.43% among 330,000 | AID 434989, 2010;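 active means inhibition above its plate's threshold, mean inhibition of all tested compounds on the plate plus 3 SD, cut at about 37% in these data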
GPR7 antag: GPR7 receptor antagonists, primary screen, cell-based, fluorescence, single concentration | GPR7-expressing cells, fluorescence antagonist assay | inhibition, % at 4.4 µM | hit rate 1.1% among 290,000 | AID 1861, 2009; in the data active means inhibition above about 16%, passing the limit was not always enough;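 further: cells stimulated with the agonist NPW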
Target sequence (P48145 whole entry, looked up): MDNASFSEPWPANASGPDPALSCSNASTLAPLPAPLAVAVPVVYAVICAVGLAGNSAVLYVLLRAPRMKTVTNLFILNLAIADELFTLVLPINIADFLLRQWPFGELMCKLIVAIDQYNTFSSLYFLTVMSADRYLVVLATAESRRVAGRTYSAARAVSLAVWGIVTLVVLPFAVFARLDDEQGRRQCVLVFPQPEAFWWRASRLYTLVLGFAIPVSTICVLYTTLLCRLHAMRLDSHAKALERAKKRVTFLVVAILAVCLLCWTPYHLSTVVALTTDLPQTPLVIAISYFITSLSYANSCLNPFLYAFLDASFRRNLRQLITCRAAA
TAAR1 ag: human TAAR1 agonists, primary screen, Fluo-8 calcium fluorescence, CHO RD-HGA16 cells. Trace amine-associated receptor 1 (Homo sapiens), Q96RJ0. vehicle wells 0%, saturating PEA agonist 100%. activation, % at 3 µM. hit rate 0.99% among 360,000;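 active means activation above the mean activation of all test compounds in the run plus 3 SD, cut at about 38% in these data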
Target sequence (Q96RJ0 whole entry, looked up): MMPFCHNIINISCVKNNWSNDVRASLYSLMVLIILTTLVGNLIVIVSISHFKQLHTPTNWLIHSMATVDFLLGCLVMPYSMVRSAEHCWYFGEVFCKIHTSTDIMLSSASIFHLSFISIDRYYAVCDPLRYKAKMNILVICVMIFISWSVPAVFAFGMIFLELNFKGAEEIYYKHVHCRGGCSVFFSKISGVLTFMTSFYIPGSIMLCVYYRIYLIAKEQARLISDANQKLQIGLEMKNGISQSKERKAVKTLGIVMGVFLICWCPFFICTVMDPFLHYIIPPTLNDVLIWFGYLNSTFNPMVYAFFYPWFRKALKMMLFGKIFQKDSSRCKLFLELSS
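Assay system: CHO-derived RD-HGA16 cells with stable Gα16 and human TAAR1; timing: 17-24 h seeding, 75 min 37 °C dye, 30 min RT; read-out: % activation from peak over basal fluorescence ratio, DMSO-to-PEA scaled; measured by: kinetic Fluo-8 calcium fluorescence; benchmarks: low control DMSO, high control PEA (EC100); doses: 3 µM single concentration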
OX1R antag-2: antagonists of human orexin 1 receptor (OX1R). Orexin/Hypocretin receptor type 1 (Homo sapiens), O43613. OX1R-expressing cells, FRET antagonist read-out. inhibition, % at 6.6 µM. hit rate 1.8% among 330,000; in the data active means inhibition mostly above about 38%, no sharp cut-off; inactive means mostly below about 40%
CHO parental Ca: ATP-evoked calcium signal inhibitors, parental CHO, primary screen, counter-screen for OX1R antagonist project, cell-based, fluorescence, Fluo-8 calcium dye. AID 463079, 2010. parental CHO-K1, ATP-induced calcium, Fluo-8 fluorescence. hit rate 0.63% among 330,000. inhibition, % at 5.6 µM;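 active means inhibition above that plate's mean sample inhibition plus 3 SD, cut at about 26% in these data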
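Measured by: calcium-sensitive Fluo-8 fluorescence / Test system: CHO parental line / Controls: ATP-challenged DMSO wells low, unchallenged DMSO wells high / Measure: % inhibition / Compound: single nominal dose of 5.6 µM per compound / Replicates: single well per compound, no replicates / Reagent: ATP as calcium-mobilizing challenge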
TAAR1 antag: human TAAR1 antagonists, primary screen, Fluo-8 calcium fluorescence, CHO RD-HGA16 cells; hit rate 1.5% among 360,000; antagonist; inhibition, % at 3 µM; Trace amine-associated receptor 1 (Homo sapiens), Q96RJ0;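 active means inhibition above a per-plate cutoff, the mean inhibition of test compounds on that plate plus 3 SD, cut at about 49% in these data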
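Material: RD-HGA16 CHO cells with stable hTAAR1 and Gα16; Dosing: single nominal final test compound concentration of 3 µM; Schedule: seeding 17-24 h prior, 75-min 37 °C, 30-min RT dye loading; Detection: kinetic Fluo-8 calcium fluorescence measurement; Measure: % inhibition from peak post-agonist over basal fluorescence ratio; Benchmarks: vehicle and agonist controls.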
Hits are given with their value; i = inactive; nt = no result shown. Sampled rows, rich in hits. Any-hit rate of the full collection: about 4.5%.

SMILES	OX1R antag-1	GPR7 antag	TAAR1 ag	OX1R antag-2	CHO parental Ca	TAAR1 antag
O=C(NCc1ccco1)c1ccc2c(c1)C(=O)c1ccccc1-2	i	i	i	37	i	i
CCn1c2ccc(Cl)cc2c2nc3ccccc3nc21	i	i	i	69	i	i
O=C(c1ccc(F)cc1)c1ccc(-c2ccc(F)cc2)nc1	i	i	i	i	i	i
CC(C)N(Cc1nc(-c2ccccc2)no1)S(=O)(=O)c1ccccc1	i	i	i	i	60.2	i
O=c1[nH]c(/C=C/c2cccnc2)c([N+](=O)[O-])c(=O)[nH]1	i	i	i	i	i	i
COc1ccc(C(=O)CCC(=O)NCCc2ccccc2F)cc1	i	i	39	i	i	71
CCC1(c2ccc(OC)cc2)NC(=O)N(CC(=O)c2ccc3c(c2)OCCO3)C1=O (centres undefined)	i	nt	38	i	i	i
O=C(CNC(=O)c1ccc(Br)cc1)c1ccccc1	i	i	i	i	i	i
CCCc1ccc(-c2cc(NC(=O)Cc3c[nH]c4ccccc34)ccc2Nc2cccnc2)cc1	nt	nt	i	nt	nt	i
O=C(NCc1ccccc1Cl)NCc1ccccc1Cl	i	i	i	i	i	i
N#CC1=C(c2ccccc2)/C(=C/c2ccccc2)OC1=O	i	i	i	i	i	58
COC(=O)C1=C(C)N(Cc2cccc(C(F)(F)F)c2)C(=NCc2ccccc2C(F)(F)F)NC1c1ccc(Cl)cc1 (centres undefined)	nt	nt	i	nt	nt	i
CC(C)C(N)c1csc(NC(=O)Nc2ccc(OC(F)(F)F)cc2)n1 (centres undefined)	nt	nt	i	nt	nt	i
O=C(Nc1nc2c(s1)COc1ccccc1-2)c1cccs1	i	i	i	56	i	i
O=C(NCCN1CCN(c2ccc([N+](=O)[O-])cc2)CC1)NCc1ccccc1	i	i	i	34	i	i
CCC(=O)Nc1cccc(C(=O)c2ccc(C)c(C)c2)c1	i	i	i	i	i	i
CCCCOc1ccc(C(=O)Nc2ccncc2)cc1	45	i	i	i	42	i
COc1cccc(OC)c1C(=O)Nc1cccc(NC(=O)c2cccs2)c1	i	i	i	i	i	i
Clc1ccc(-c2nnc(CSc3nnc(-c4cccs4)n3Cc3ccccc3)o2)cc1	i	i	i	47	i	i
CCCCc1nc(SCC(=O)N2CCCC2)c2c(=O)n(C)c(=O)n(C)c2n1	i	i	i	i	i	i
Cc1sc2ncnc(NCC3(N4CCOCC4)CCCCC3)c2c1C	i	i	i	i	i	i
O=C(COC(=O)/C=C/c1ccc([N+](=O)[O-])cc1)NCC1CCCCC1	i	nt	i	i	i	i
O=C(CCC(=O)c1ccc(F)cc1)Nc1cccc(Br)c1	i	i	i	i	38	i
CN(Cc1ccc(OC(F)F)cc1)C(=O)c1cccc(S(=O)(=O)N2CCN(Cc3ccccc3)CC2)c1	nt	nt	i	nt	nt	49.3
O=C(Nc1ncn[nH]1)c1cc([N+](=O)[O-])ccc1Cl	i	i	i	i	i	i
SMILES	OX1R antag-1	GPR7 antag	TAAR1 ag	OX1R antag-2	CHO parental Ca	TAAR1 antag
Cc1c(C(=O)NCc2ccc(C(C)C)cc2)sc(=O)n1Cc1cccc(F)c1	nt	nt	48	nt	nt	53
CCOC(=O)c1[nH]c2ccc(Cl)cc2c1NC(=O)/C=C/c1ccc2c(c1)OCO2	i	i	i	i	i	i
CC(C)(C)NC(=O)COC(=O)CNC(=O)c1cc(Cl)cc([N+](=O)[O-])c1	i	i	i	i	i	i
Cc1ccc(C(=O)O)cc1NC(=O)C1CCCN1S(=O)(=O)c1cccc2nsnc12 (centres undefined)	i	i	i	51.5	i	i
O=C(O)CCC(=O)Nc1ccc(-c2nc3ccc(C(=O)c4ccccc4)cc3[nH]2)cc1	i	i	i	i	i	i
C/C(N)=C(/C#N)C(=O)CSc1nnnn1-c1ccc(C)cc1	i	15	i	i	i	i
COc1ccccc1NS(=O)(=O)c1cccc(NC(=O)c2cncc(Br)c2)c1	i	nt	i	i	i	51.4
CCc1nc2c(OCc3ccc(Cl)cc3)cccn2c1N(C)C(=O)c1ccco1	nt	nt	i	nt	nt	i
CC1Cc2ccccc2N1C(=O)CN1CCN(Cc2ccccc2)CC1 (centres undefined)	i	i	i	i	i	i
Cc1ccc(-c2noc(CN(C(=O)C(c3ccccc3)c3ccccc3)C(C)C)n2)cc1	i	i	i	i	52.2	i
CCN(C(=O)C1CCN(c2nc(-c3ccc(OC)cc3)no2)CC1)c1ccc(OC)cc1	i	i	i	i	36	i
C[C@H](NC(=O)c1nc[nH]c1C(=O)NC(c1ccccc1)c1ccccc1)C(=O)OCc1ccccc1	i	nt	i	i	i	i
CCOc1ccc(-c2c(C(=O)N/N=C/c3c[nH]c4ccccc34)nnn2-c2nonc2N)cc1	i	i	i	i	i	52.9
COc1cccc(/C=N/NC(=O)CSCC(=O)Nc2ccccc2)c1O	i	i	i	59	i	i
N#CCC(=O)N/N=C/c1cc(-c2ccccc2)n(-c2ccc(Cl)cc2)c1-c1ccccc1	i	i	i	104	i	i
Cc1noc(NS(=O)(=O)c2ccc(NC(=O)c3cc(S(=O)(=O)Nc4ccc(F)cc4)ccc3Cl)cc2)c1C	nt	nt	i	nt	nt	i
OCCNc1ncnc2c1nnn2Cc1ccccc1	nt	i	i	nt	nt	i
Cc1ccc(Nc2nc(NCCO)nc3c2cnn3C)cc1Cl	i	i	38	i	i	i
CN(c1ccccc1)S(=O)(=O)c1cccc(C(=O)NNC(=O)c2ccccc2)c1	i	i	i	45.8	i	i
O=C(Nc1cccc(-c2nc3ccccc3s2)c1)C1=COCCO1	i	i	i	75.2	i	i
O=C(/C=C/c1ccccc1[N+](=O)[O-])NCc1cccnc1	i	i	i	61.3	i	i
O=C1CCN(S(=O)(=O)c2ccc(Cl)cc2)CC1	i	i	i	i	i	i
CC(C)[C@H](NC(=O)CC1CCCC1)C(=O)N1CCC[C@H]1C(=O)NCc1ccccc1	nt	nt	i	nt	nt	i
CSCCC(NC(=O)COc1ccccc1)C(=O)N(C)Cc1ccc(SC)cc1 (centres undefined)	i	nt	i	i	i	52
Cc1ccc(CNC(=O)COc2ccc(S(=O)(=O)N3CCOCC3)cc2)cc1	i	nt	i	i	i	i
COc1ccc(NC(=O)/C(C#N)=C\c2ccc(Br)o2)cc1	i	i	i	i	i	i
O=S1(=O)c2ccc(Br)cc2OC[C@H](c2ccccc2)N1Cc1ccccc1	nt	nt	i	nt	nt	i
NC(=O)c1c(N)[nH]c(C(=O)c2ccccc2)c1-c1ccncc1	nt	nt	i	nt	nt	i
O=c1c2ccc(F)cc2sn1-c1ccccc1	nt	nt	49.3	nt	nt	i
